The source of these data is ChEMBL document CHEMBL2331524, “Potent proteasome inhibitors derived from the unnatural cis-cyclopropane isomer of Belactosin A: synthesis, biological activity, and mode of action” (J Med Chem, 2013).

Active and inactive are the calls of the source. No cut-off for these calls is given here.

The nature of data set [1]: Half life in TEAA buffer at pH 7.4 by HPLC analysis. It counts as physicochemical. The essentials:
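Compound incubated in 0.1 M triethylammonium acetate (TEAA) buffer, pH 7.4, at 37 °C. The time course was recorded by HPLC, and the half-life (t1/2) was determined from that time course.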

Data set [2] deals with T1, Proteasome Macropain subunit MB1 (Homo sapiens, UniProt P28074).
T1 sequence (P28074 whole entry): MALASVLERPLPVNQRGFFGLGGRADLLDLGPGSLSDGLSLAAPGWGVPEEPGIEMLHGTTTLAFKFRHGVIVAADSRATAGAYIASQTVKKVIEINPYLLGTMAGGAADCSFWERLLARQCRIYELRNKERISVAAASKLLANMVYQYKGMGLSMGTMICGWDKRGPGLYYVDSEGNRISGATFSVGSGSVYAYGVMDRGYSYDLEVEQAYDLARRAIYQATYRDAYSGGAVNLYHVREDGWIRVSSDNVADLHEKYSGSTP
Put plainly: Inhibition of chymotrypsin-like activity of human 20S proteasome beta 5 subunit using Suc-LLVY-AMC as substrate after 60 mins by fluorescence assay.

For data set [3], the target named is T2, Proteasome Macropain subunit MB1 (Homo sapiens) (UniProt P28074).
T2 sequence (whole entry): T1 sequence (P28074 whole entry)
Briefly: Irreversible inhibition of chymotrypsin-like activity of human 20S proteasome beta 5 subunit using Suc-LLVY-AMC as substrate incubated for 12 hrs prior to substrate addition followed by compound wash out measured after 1 hr by dialysis method.

For data set [4], the target named is T2, Proteasome Macropain subunit MB1 (Homo sapiens). Put plainly: Inhibition of chymotrypsin-like activity of human constitutive 20S proteasome beta 5 subunit using […] at 0.3 uM incubated for 5 mins prior to […] measured after 1 hr by ELISA. In general terms: An ELISA detects its analyte on a solid surface through an enzyme-linked reagent.

Data set [5] addresses T3, Proteasome subunit beta type-8 (Homo sapiens) (UniProt P28062).
T3 sequence (whole entry): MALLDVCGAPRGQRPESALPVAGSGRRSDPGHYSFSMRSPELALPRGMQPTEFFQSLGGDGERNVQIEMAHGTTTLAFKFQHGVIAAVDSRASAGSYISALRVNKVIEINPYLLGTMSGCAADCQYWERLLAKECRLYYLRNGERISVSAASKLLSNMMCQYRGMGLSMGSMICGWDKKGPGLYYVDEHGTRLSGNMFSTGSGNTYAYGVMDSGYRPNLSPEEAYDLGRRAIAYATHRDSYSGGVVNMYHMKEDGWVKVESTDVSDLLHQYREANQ
Briefly: Inhibition of chymotrypsin-like activity of human 20S immunoproteasome beta 5 subunit using […] at 0.3 uM incubated for 5 mins prior to […] measured after 1 hr by ELISA.

The target of data set [6] is T2, Proteasome Macropain subunit MB1 (Homo sapiens). Put plainly: Reversible inhibition of chymotrypsin-like activity of human 20S proteasome beta 5 subunit using Suc-LLVY-AMC as substrate incubated for 12 hrs prior to substrate addition followed by compound wash out measured after 1 hr by dialysis method.
In data set [7] the test system is HCT-116. Briefly: Cytotoxicity against human HCT116 cells after 72 hrs by CCK-8 assay. The conditions noted are these: HCT-116, 72 h. In kind it is functional, cell-based. On the technique in general: Tetrazolium assays rely on reduction of a dye to a coloured formazan, in cell work by metabolically active cells.
Data set [8] has as its system HCT-116. Briefly: Inhibition of proteasome in human HCT116 cells assessed as accumulation of p53 by Western blotting analysis. It counts as cell-based. The essentials:
(§1)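 Cell extracts were immunoblotted for p53, read as a cellular marker of proteasome blockade, and for cleaved PARP, read as an apoptosis marker.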
A general note: In western blotting, separated proteins are transferred to a membrane and probed.

For data set [9], the system named is HCT-116. Briefly: Cell cycle arrest in human HCT116 cells assessed as accumulation at G2/M phase after 24 hrs by propidium iodide staining-based flow cytometric analysis. It counts as functional.
The test system of data set [10] is HCT-116. Briefly: Induction of apoptosis in human HCT116 cells assessed as induction of PARP cleavage by Western blotting analysis. It counts as functional, cell-based. The method in brief:
as §1

In data set [11] the target is T3, Proteasome subunit beta type-8 (Homo sapiens). Put plainly: Inhibition of chymotrypsin-like activity of human 20S immunoproteasome beta 5 subunit using […] at 2.5 uM incubated for 5 mins prior to […] measured after 1 hr by ELISA.
Data set [12] addresses T2, Proteasome Macropain subunit MB1 (Homo sapiens). The conditions noted are these: 2.5 uM.

Turning to `CC(C)[C@H](O)[C@@]12NC(=O)[C@H](C)[C@@H]1OC2=O` [OMURALIDE], the half-life (as a rule, how long it takes for the measured level to halve) in data set [1] worked out at 13 min.
For `C=C[C@H](C[C@@H]1C[C@@H]1NC(=O)[C@@H]1OC(=O)[C@H]1[C@@H](C)CC)NC(=O)CNC(=O)OCc1ccccc1`, in data set [2], inhibition was half-maximal at 41 nM (IC50).
The same measure, in the same setting: for `CC[C@H](C)[C@@H]1C(=O)O[C@H]1C(=O)N[C@H]1C[C@H]1C[C@@H](Cc1cccc2ccccc12)NC(=O)[C@H](C)NC(=O)OCc1ccccc1` the value was 130 nM.
On to `CC(C)C[C@H](NC(=O)[C@H](CCc1ccccc1)NC(=O)CN1CCOCC1)C(=O)N[C@@H](Cc1ccccc1)C(=O)N[C@@H](CC(C)C)C(=O)[C@@]1(C)CO1`, for which the inhibition entry in [3] was “Active”.
In the case of `COc1ccc(C[C@H](NC(=O)[C@H](C)NC(=O)CN2CCOCC2)C(=O)N[C@@H](Cc2ccccc2)C(=O)[C@]2(C)CO2)cc1`, the inhibition entry in data set [4] and in data set [5] was “Active” each time.
In turn, `CC[C@H](C)[C@@H]1C(=O)O[C@H]1C(=O)N[C@H]1C[C@H]1C[C@@H](CCc1ccccc1)NC(=O)[C@H](C)N` showed a half-life in [1] of 600 min.
Take `C=C[C@H](C[C@@H]1C[C@@H]1NC(=O)[C@@H]1OC(=O)[C@H]1[C@@H](C)CC)NC(=O)c1ccccc1`: the IC50 (in general, the concentration at which inhibition is half-maximal) in data set [2] was 130 nM.
The same measure, in the same setting: for `C=C[C@H](C[C@@H]1C[C@@H]1NC(=O)[C@@H]1OC(=O)[C@H]1[C@@H](C)CC)NC(=O)C(C)C` the value was 230 nM; for `C=C[C@H](C[C@@H]1C[C@@H]1NC(=O)[C@@H]1OC(=O)[C@H]1[C@@H](C)CC)NC(=O)[C@@H](C)NC(=O)OCc1ccccc1`, 57 nM.
Consider `CC[C@H](C)[C@@H]1C(=O)O[C@H]1C(=O)N[C@H]1C[C@H]1C[C@@H](CCc1ccccc1)NC(=O)[C@H](C)NC(=O)OCc1ccccc1`, for which the inhibition entry in [6], in [4] and in [5] was “Active” throughout. Also, the IC50 was 5.7 nM in [2] and 1820 nM in the data set with HCT-116 [7]. Further, in the data set with HCT-116 [8], the “p53 accumulation (active/inactive)” value is “Active”. Also, the outcome in the data set with HCT-116 [9] and in the data set on HCT-116 [10] was Active.
As for `C=C[C@H](C[C@@H]1C[C@@H]1NC(=O)[C@@H]1OC(=O)[C@H]1[C@@H](C)CC)NC(=O)[C@H](Cc1ccccc1)NC(=O)OCc1ccccc1`, the IC50 is 30 nM in [2] and 4160 nM with HCT-116 [7]. Further, the “p53 accumulation (active/inactive)” value in the data set with HCT-116 [8] was “Active”. Further, the outcome in the data set with HCT-116 [9] and in the data set on HCT-116 [10] was Active.
In data set [2], `CC[C@H](C)[C@@H]1C(=O)O[C@H]1C(=O)N[C@H]1C[C@H]1C[C@@H](CCCc1ccccc1)NC(=O)[C@H](C)NC(=O)OCc1ccccc1` returned an IC50 of 35 nM.
With `C=C[C@H](C[C@@H]1C[C@@H]1NC(=O)[C@@H]1OC(=O)[C@H]1[C@@H](C)CC)NC(=O)[C@H](C)NC(=O)OCc1ccccc1`, the IC50 in data set [2] is 49 nM; in the data set on HCT-116 [7], 910 nM. Also, the result in the data set with HCT-116 [9] was Active.
The compound `C=C[C@H](C[C@@H]1C[C@@H]1NC(=O)[C@@H]1OC(=O)[C@H]1[C@@H](C)CC)NC(=O)[C@H](CC(C)C)NC(=O)OCc1ccccc1` showed a half-inhibitory concentration (IC50) in [2] of 47 nM.
Still for that read-out and setting: for `CC[C@H](C)[C@@H]1C(=O)O[C@H]1C(=O)N[C@H]1C[C@H]1C[C@@H](CCc1ccc2ccccc2c1)NC(=O)[C@H](C)NC(=O)OCc1ccccc1` the value was 29 nM; for `C=C[C@H](C[C@@H]1C[C@@H]1NC(=O)[C@@H]1OC(=O)[C@H]1[C@@H](C)CC)NC(=O)[C@H](C)N`, 300 nM; for `C=C[C@H](C[C@@H]1C[C@@H]1NC(=O)[C@@H]1OC(=O)[C@H]1[C@@H](C)CC)NC(=O)[C@H](C)NC(=O)c1ccccc1`, 79 nM.
In the case of `CC(C)C[C@H](NC(=O)[C@H](Cc1ccccc1)NC(=O)c1cnccn1)B(O)O` [BORTEZOMIB], the inhibition result in data set [6] was “Active”. Besides, the 50% inhibitory concentration (IC50) in the data set with HCT-116 [7] came to 10 nM. The “p53 accumulation (active/inactive)” value with HCT-116 [8] was “Active”. The outcome in the data set with HCT-116 [9] and in the data set on HCT-116 [10] was Active.
Compound `CC[C@H](C)[C@@H]1C(=O)O[C@H]1C(=O)N[C@H]1C[C@H]1C[C@@H](CCc1ccccc1)NC(=O)c1ccc2ccccc2c1` displayed a half-inhibitory concentration (IC50) in data set [2] of 33 nM.
On the same count and under the same terms, the same measure for `CC[C@H](C)[C@@H]1C(=O)O[C@H]1C(=O)N[C@H]1C[C@H]1C[C@@H](CCc1cccc2ccccc12)NC(=O)[C@H](C)NC(=O)OCc1ccccc1`: 63 nM.
With `C[C@@]12OC(=O)[C@]1([C@@H](O)[C@@H]1C=CCCC1)NC(=O)[C@@H]2CCCl` [MARIZOMIB], the half-life in data set [1] amounted to 56 min.
The compound `C=C[C@H](C[C@@H]1C[C@@H]1NC(=O)[C@@H]1OC(=O)[C@H]1[C@@H](C)CC)NC(=O)[C@H](C)NC(C)=O` gave an IC50 in data set [2] of 230 nM.
Still for that read-out and setting: for `CC[C@H](C)[C@@H]1C(=O)O[C@H]1C(=O)N[C@H]1C[C@H]1C[C@@H](Cc1ccc2ccccc2c1)NC(=O)[C@H](C)NC(=O)OCc1ccccc1` the value was 200 nM; for `C=C[C@H](C[C@@H]1C[C@@H]1NC(=O)[C@@H]1OC(=O)[C@H]1[C@@H](C)CC)NC(=O)[C@H](C)NC(=O)OC(C)(C)C`, 77 nM.
On to `CC[C@H](C)[C@@H]1C(=O)O[C@H]1C(=O)N[C@H]1C[C@H]1C[C@@H](CCc1ccccc1)NC(=O)[C@H](C)NC(=O)c1ccc2ccccc2c1`, for which the IC50 in data set [2] stood at 10 nM; in the data set on HCT-116 [7], 790 nM. Besides, the “p53 accumulation (active/inactive)” value in the data set on HCT-116 [8] is “Active”. Also, the outcome in the data set on HCT-116 [9] and with HCT-116 [10] was Active.
As to `C=C[C@H](C[C@@H]1C[C@@H]1NC(=O)[C@@H]1OC(=O)[C@H]1[C@@H](C)CC)NC(=O)C(C)(C)C`, in data set [2], it took 210 nM to reach half-maximal inhibition (IC50).
As to `C=C[C@H](C[C@@H]1C[C@@H]1NC(=O)[C@@H]1OC(=O)[C@H]1[C@@H](C)CC)NC(=O)c1ccc2ccccc2c1`, the 50% inhibitory concentration (IC50) in data set [2] turned out to be 60 nM; in the data set with HCT-116 [7], 11200 nM. In addition, the “p53 accumulation (active/inactive)” value in the data set with HCT-116 [8] was “Active”. Further, the outcome with HCT-116 [9] and in the data set with HCT-116 [10] was Active.
On to `CC[C@H](C)[C@@H]1C(=O)O[C@H]1C(=O)N[C@H]1C[C@H]1C[C@H](NC(=O)[C@H](C)N)C(=O)O` [BELACTOSIN A], for which the IC50 in [2] was determined as 1440 nM. In addition, the inhibition entry in data set [4] and in data set [5] was “Active” each time.
The compound `CC[C@H](C[C@@H]1C[C@@H]1NC(=O)[C@@H]1OC(=O)[C@H]1[C@@H](C)CC)NC(=O)[C@H](C)NC(=O)OCc1ccccc1` returned an IC50 in data set [2] of 38 nM.
On to `C=C[C@H](C[C@@H]1C[C@@H]1NC(=O)[C@@H]1OC(=O)[C@H]1[C@@H](C)CC)NC(=O)[C@H](C)NC(=O)c1ccc2ccccc2c1`, for which the IC50 in data set [2] was 25 nM; with HCT-116 [7], 2610 nM. In addition, in the data set on HCT-116 [8], the “p53 accumulation (active/inactive)” value was “Active”. Also, the result with HCT-116 [9] and in the data set on HCT-116 [10] was Active.
In turn, `CC[C@H](C)[C@@H]1C(=O)O[C@H]1C(=O)N[C@H]1C[C@H]1C[C@@H](Cc1ccccc1)NC(=O)[C@H](C)NC(=O)OCc1ccccc1` had an IC50 in [2] of 14 nM.
Same read-out and setting: the same measure for `CC[C@H](C)[C@@H]1C(=O)O[C@H]1C(=O)N[C@H]1C[C@H]1C[C@H](NC(=O)[C@H](C)NC(=O)OCc1ccccc1)c1ccccc1`: 90 nM; for `C=C[C@H](C[C@@H]1C[C@@H]1NC(=O)[C@@H]1OC(=O)[C@H]1[C@@H](C)CC)NC(=O)[C@H](Cc1c[nH]c2ccccc12)NC(=O)OCc1ccccc1`: 28 nM.
Turning to `CC(=O)N[C@@H](CSC(=O)[C@]1([C@@H](O)C(C)C)NC(=O)[C@H](C)[C@@H]1O)C(=O)O`, the inhibition result in [11] and in data set [12] was “Active” in each case.
